# Measurements from different studies.
# Compare with care: the assays were run in different laboratories.
# PIK3CA: Phosphatidylinositol 4,5-bisphosphate 3-kinase catalytic subunit alpha isoform (PIK3CA, Homo sapiens, UniProt P42336)
# FOLH1: Glutamate carboxypeptidase 2 (FOLH1, Homo sapiens, UniProt Q04609)
# PIK3CB: Phosphatidylinositol 4,5-bisphosphate 3-kinase catalytic subunit beta isoform (PIK3CB, Homo sapiens, UniProt P42338)
Compound,target,read-out,action,technique,measurement,result
CN(C)C(=O)c1cc2cnc(Nc3ccc4c(=O)cc(N5CCOCC5)oc4c3)nc2n1C1CCCC1,PIK3CA,enzyme activity,inhibitor,radiometric,IC50,0.0325 µM
O=C(O)CC[C@H](NC(=O)N[C@@H](CCCCNC(=O)CCCCCCC(=O)NCCCC[C@@H](NC(=O)[C@H](CCC(=O)O)NC(=O)[C@H](CCC(=O)O)NC(=O)CCC(=O)NCCCN1CC[S][Tc]2(=[O])[S]CC[N]2CC1)C(=O)O)C(=O)O)C(=O)O (some centres unmarked),FOLH1,binding,,radioligand,Kd,0.0068 µM
CC1=CC(=O)NS(=O)(=O)O1,"T1R2/T1R3 (Homo sapiens, UniProt Q7RTX0+Q8TE23)",calcium signal,agonist,,EC50,1340 µM
CN1CCN(c2cc(=O)c3ccc(Nc4ncc5cc(C(=O)N(C)C)n(C6CCCC6)c5n4)cc3o2)CC1,PIK3CA,enzyme activity,inhibitor,radiometric,IC50,> 10 µM
COc1nc(-c2cccc(-c3ccccc3)c2C)ccc1CNCCNC(=O)CCCCCCCCCCC(=O)N1CCN(CCNC(=O)c2cc3c(=O)n4cccc(C)c4nc3n(CCc3cccs3)c2=N)CC1,"Speckle-type POZ protein (SPOP, Homo sapiens, UniProt O43791)",binding,,BLI,Kd,2.64 µM
CCC(C(=O)N1C(=O)C(=Nc2ccc(Cl)cc2Br)c2ccccc21)c1ccccc1 (centres unmarked),PIK3CA,enzyme activity,inhibitor,ADP detection,IC50,0.409 µM
O.O=C([O-])CN(CCN(CC(=O)[O-])Cc1cc(CCC(=O)O)ccc1O)Cc1cc(CCC(=O)NCCCCCC(=O)NCCCC[C@H](NC(=O)N[C@@H](CCC(=O)O)C(=O)O)C(=O)O)ccc1[O-].[Ga+3],FOLH1,binding,,radioligand,Kd,0.0116 µM
CC[C@H](C)[C@H](NC(=O)C[C@@H](NC(=O)CCC(=O)O)C(=O)O)C(=O)N[C@H]1CCc2cccc3c2N(C1=O)[C@H](C(=O)NCc1cn[nH]n1)C3,"Granzyme B (GZMB, Homo sapiens, UniProt P10144)",enzyme activity,inhibitor,fluorescence,Ki,0.0072 µM
CC(C)c1cccc(C(C)C)c1N=C1C(=O)N(Cc2ccc(Br)cc2)c2ccccc21,PIK3CB,enzyme activity,inhibitor,ADP detection,IC50,0.0862 µM
CN(C)C(=O)c1cc2cnc(Nc3cccc(-c4cccc5c(=O)cc(N6CCOCC6)oc45)c3)nc2n1C1CCCC1,PIK3CA,enzyme activity,inhibitor,radiometric,IC50,8.17 µM
C=CCN1C(=O)C(=Nc2cccc(C)c2)c2ccccc21,PIK3CA,enzyme activity,inhibitor,ADP detection,IC50,0.205 µM
CCCCC(=O)Nc1ccc(-c2ccc3ncn(CCC)c(=O)c3c2)cn1,"Phosphatidylinositol 5-phosphate 4-kinase type-2 beta (PIP4K2B, Homo sapiens, UniProt P78356)",binding,,competition with immobilised ligand,Kd,> 20 µM
CC1(C)CN(CCCCC(=O)N[C@H](Cc2ccccc2)C(=O)N[C@H](Cc2ccccc2)C(=O)N[C@H](CCCCNC(=O)CCCCCCC(=O)NCCCC[C@H](NC(=O)N[C@@H](CCC(=O)O)C(=O)O)C(=O)O)C(=O)O)CC[N]2CC(C)(C)[S][Tc]2(=[O])[S]1 (some centres unmarked),FOLH1,binding,,radioligand,Kd,0.0133 µM
O=C1Nc2ccccc2/C1=N/c1ccccc1Br,PIK3CB,enzyme activity,inhibitor,ADP detection,IC50,0.524 µM
